Laboratory results published in the RNAGym collection of RNA variant scans (doi:10.1126/science.aae0568).
Fewer inactive variants are shown than the library holds.

B1: tRNA (parent)
chain: GUUCCGUUGGCGUAAUGGUAACGCGUCUCCCUCCUAAGGAGAAGACUGCGGGUUCGAGUCCCGUACGGAACG

Variants of: B1
Experiment: yeast fitness relative to wild type (ratio to wild type); higher = fitter; tRNA-Arg(CCU), competitive growth, 37 C, YPD
Procedure, shortened: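 Amplicons of the tRNA-Arg(CCU) gene were sequenced, 100-nucleotide paired-end, from the start population and from each end population of a pooled yeast competition. The competition, in six parallel replicates, lasted 24 hours in YPD at 37°C. Fitness relative to wild type was calculated from changes in genotype frequencies. Genotypes had to have ≥ 100 starting reads, and estimates < 0.5 were set to 0.5.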
Variant U26C G56A has a yeast fitness of 0.895.
With U26A U32C A57C G67A A69U the yeast fitness was ≤ 0.5.
U26A A70C gave a yeast fitness of 0.928.
With U26C C27G C34U A37U A43G A45G the yeast fitness was ≤ 0.5.
G25C G52C showed a yeast fitness of 0.574.
U26A A40U A69U gave a yeast fitness of 0.699.
For U26C G41C C46A, the yeast fitness was 0.627.
Variant G25C G56A has a yeast fitness of 0.962.
G25C G41C C46U A65U showed a yeast fitness of 0.551.
In the case of U26C C29G A65G C66G G68C, the yeast fitness is reported as ≤ 0.5.
With U26C U28G C34U G38A the yeast fitness was ≤ 0.5.
Work on U26C C29U yielded a yeast fitness of 0.869.
Variant U26C C29G has a yeast fitness of 0.735.
With U26C C29A the yeast fitness was 0.664.
U26C C33G gave a yeast fitness of 0.632.
U26C C33U gave a yeast fitness of 0.676.
With U26A C49U G58A the yeast fitness was ≤ 0.5.
For G25C U32G G44A C46G, the yeast fitness was ≤ 0.5.
For U26C A43U G48C C60G, the yeast fitness was ≤ 0.5.
U26A A43G G51C A69U gave a yeast fitness of 0.566.
G25C G68A A69G gave a yeast fitness of 0.607.
With U26A A37G G48A C49G the yeast fitness was ≤ 0.5.
With G25C G52A U54G the yeast fitness was ≤ 0.5.
For G25U, the yeast fitness was 0.937.
For U26A U28A C31U G67A, the yeast fitness was ≤ 0.5.
U26C C30G U64C showed a yeast fitness of 0.703.
With G25U C34G C55G U59C C60U G67U the yeast fitness was ≤ 0.5.
With U26A C31G A36U A65U the yeast fitness was 0.681.
Work on U26A C62U G67A yielded a yeast fitness of 0.648.
For U26A A40C U64C C66A, the yeast fitness was ≤ 0.5.
For U26A C30A C34A G48C G68U, the yeast fitness was ≤ 0.5.
U26A C30U gave a yeast fitness of 0.787.
For G25C G51A G67A, the yeast fitness was 0.73.
With U26A G39C G48A C60G the yeast fitness was ≤ 0.5.
With U26A C49G C61A the yeast fitness was ≤ 0.5.
Work on G25C G67A G68A yielded a yeast fitness of 0.655.
With U26C C27G G68C the yeast fitness was ≤ 0.5.
In the case of U26A U35G A37U G56C A65G, the yeast fitness is reported as ≤ 0.5.
For U26C A36U A40U, the yeast fitness was 0.603.
Work on U26A G68C yielded a yeast fitness of 0.82.
Variant U26A G68A has a yeast fitness of 0.779.
In the case of U26A A43G, the yeast fitness is reported as 0.832.
In the case of U26A C49U A65G, the yeast fitness is reported as ≤ 0.5.
U26A C49U A65C gave a yeast fitness of 0.742.
With U26C A37C A40U A57C U64G the yeast fitness was ≤ 0.5.
With G25C G39C G44C C60U G68C the yeast fitness was ≤ 0.5.
Variant G25C G68A has a yeast fitness of 0.817.
Work on G25C G68C yielded a yeast fitness of 0.796.
In the case of U26A C27U C33G A36U G50A, the yeast fitness is reported as ≤ 0.5.
For U26A G48A C49G, the yeast fitness was 0.552.
In the case of U26C C29G C49U A69U, the yeast fitness is reported as 0.588.
With U26C C46G G63A the yeast fitness was ≤ 0.5.
In the case of U26C C27A C34U G41A, the yeast fitness is reported as ≤ 0.5.
U26C G67C showed a yeast fitness of 0.833.
U26C G67A gave a yeast fitness of 0.762.
For G25C G51C, the yeast fitness was 0.654.
Variant U26A C55G has a yeast fitness of 0.571.
In the case of U26C C55A, the yeast fitness is reported as 0.65.
U26C C55G gave a yeast fitness of 0.59.
For G25C G67C, the yeast fitness was 0.797.
Variant U26A G44C A65G has a yeast fitness of 0.573.
With U26C A42C A70C the yeast fitness was 0.757.
With U26A U35C A45U A65C the yeast fitness was ≤ 0.5.
Variant G25C G58C G67C has a yeast fitness of 0.706.
With G25U G44C the yeast fitness was 0.647.
For U26C C29A C34A, the yeast fitness was ≤ 0.5.
U26A C30A A65C gave a yeast fitness of 0.511.
With G25U A36U C49U the yeast fitness was ≤ 0.5.
U26C G50U gave a yeast fitness of 0.733.
With U26C G50C the yeast fitness was 0.732.
Work on G25C G58C G68A yielded a yeast fitness of 0.639.
With U26C C27G the yeast fitness was 0.588.
With U26C C27U the yeast fitness was 1.02.
U26C A43U showed a yeast fitness of 0.884.
In the case of U26C G52A, the yeast fitness is reported as 0.748.
G25C G41A gave a yeast fitness of 0.789.
U26A U54G showed a yeast fitness of 0.531.
U26A U54C gave a yeast fitness of 0.817.
Work on U26A A69U yielded a yeast fitness of 1.03.
For U26A A69C, the yeast fitness was 1.06.
With U26A A65U the yeast fitness was 0.829.
With U26A A65G the yeast fitness was 0.822.
With U26C C33U C55U C60U the yeast fitness was ≤ 0.5.
U26A A45C showed a yeast fitness of 0.698.
Work on U26A A45G yielded a yeast fitness of 0.882.
With G25C G41C G68C the yeast fitness was 0.565.
For U26C C33G U54C, the yeast fitness was ≤ 0.5.
For U26A C34G A57U C62U, the yeast fitness was 0.582.
G25C U26G C46G showed a yeast fitness of 0.576.
Work on U26A A40G C49G C61A yielded a yeast fitness of 0.626.
With G25C U32A A40C the yeast fitness was ≤ 0.5.
With U26C U32C A37G C49G the yeast fitness was ≤ 0.5.
With U26C C46G C62G U64C G67U the yeast fitness was ≤ 0.5.
Work on U26C U32A C34U G38C yielded a yeast fitness of 0.525.
G25U A45C C62A showed a yeast fitness of 0.777.
Work on U26A C27G C30G A36U G38C C46U C49G A65U yielded a yeast fitness of 0.573.
U26A G41A gave a yeast fitness of 0.818.
In the case of G25C U32A C60A, the yeast fitness is reported as ≤ 0.5.
For U26A C55A A57U, the yeast fitness was ≤ 0.5.
For U26C G48A, the yeast fitness was 1.05.
U26A G44C G67U gave a yeast fitness of 0.593.
U26A C31A showed a yeast fitness of 0.803.
U26A C31U showed a yeast fitness of 0.999.
With U26C A36C A65U G68A the yeast fitness was ≤ 0.5.
With U26A C30A A36U G52A G58A the yeast fitness was ≤ 0.5.
G25C U47C gave a yeast fitness of 0.954.
With U26C C27G C34U A37U A43G A45G A57G the yeast fitness was ≤ 0.5.
U26A C30G G38C A42U G58C gave a yeast fitness of 0.759.
Work on U26A C33A A37G yielded a yeast fitness of 0.581.
For U26C C33G A42C G67C, the yeast fitness was ≤ 0.5.
In the case of U26A U47G C49G A69C, the yeast fitness is reported as ≤ 0.5.
Work on U26A A57U yielded a yeast fitness of 0.802.
Variant U26A A57G has a yeast fitness of 0.973.
Work on U26C C33G A42C yielded a yeast fitness of 0.537.
With G25C U32C C46U G50A the yeast fitness was 0.667.
Work on U26A A43U A70U yielded a yeast fitness of 0.838.
With U26A A40C G41A G58A the yeast fitness was 0.655.
With U26C C30U U47A G67U the yeast fitness was ≤ 0.5.
Variant U26A G58A has a yeast fitness of 0.928.
U26A G67U showed a yeast fitness of 0.632.
Variant U26A G67C has a yeast fitness of 0.829.
With U26C A40U C60U A69C the yeast fitness was 0.535.
With U26A C49G A69C the yeast fitness was 0.6.
With U26A C30G C33U the yeast fitness was 0.604.
With U26A C34U C49G C66A the yeast fitness was ≤ 0.5.
Work on U26C A37G A69U yielded a yeast fitness of 0.665.
U26A G63C showed a yeast fitness of 0.683.
U26A G63A gave a yeast fitness of 0.86.
U26C C33A A40U showed a yeast fitness of 0.668.
In the case of U26A G39C, the yeast fitness is reported as 0.751.
For U26C U28C A36C, the yeast fitness was ≤ 0.5.
In the case of U26A U32C A57C C62U, the yeast fitness is reported as ≤ 0.5.
With U26C U28C A70G the yeast fitness was 0.73.
In the case of U26C A37C A40C A57C U64G, the yeast fitness is reported as 0.614.
With U26A A42C U59G the yeast fitness was ≤ 0.5.
With G25C G41C C46U C61G the yeast fitness was ≤ 0.5.
U26C C27U A36G showed a yeast fitness of 0.72.
Work on G25C G39C yielded a yeast fitness of 0.685.
With U26A U47G the yeast fitness was 0.661.
U26A U47C showed a yeast fitness of 0.994.
With U26C C34G A70C the yeast fitness was ≤ 0.5.
Variant G25U U59C has a yeast fitness of 0.657.
In the case of U26A G38C U47G G58A, the yeast fitness is reported as ≤ 0.5.
With G25C U47C G63A A65C the yeast fitness was ≤ 0.5.
With G25C U26G A36G C46G A70U the yeast fitness was ≤ 0.5.
In the case of U26C C30G G41A U64C, the yeast fitness is reported as ≤ 0.5.
For U26C G58C A69C, the yeast fitness was 0.697.
With U26A C49U C60U A69G the yeast fitness was ≤ 0.5.
For U26A G38C A45U C55U, the yeast fitness was ≤ 0.5.
Work on U26A A45G U54C yielded a yeast fitness of 0.52.
For U26A A43C A45U A65C, the yeast fitness was ≤ 0.5.
For G25U C27A G41A C62U, the yeast fitness was ≤ 0.5.
U26A A42C C49U C60G C66A showed a yeast fitness of 0.733.
In the case of U26C G50A U59A G67C, the yeast fitness is reported as ≤ 0.5.
Variant U26C A36G has a yeast fitness of 0.856.
Work on U26A yielded a yeast fitness of 0.996.
In the case of U26C, the yeast fitness is reported as 0.988.
For U26C A37G C60A, the yeast fitness was ≤ 0.5.
Variant U26C A70U has a yeast fitness of 0.926.
With U26C A70C the yeast fitness was 0.797.
For U26C U28C C34G U59A A65U, the yeast fitness was ≤ 0.5.
U26A C34G showed a yeast fitness of 0.618.
U26C G44A gave a yeast fitness of 0.945.
In the case of U26C G44C, the yeast fitness is reported as 0.77.
U26A A40G C62U gave a yeast fitness of 0.567.
In the case of U26A C27U C49A U64C, the yeast fitness is reported as ≤ 0.5.
In the case of U26C G39A, the yeast fitness is reported as 0.698.
